Laboratory results: ChEMBL document CHEMBL4020727, “Synthesis and biological evaluation of largazole zinc-binding group analogs” (Bioorg Med Chem, 2017)

How the values were obtained:
Homo sapiens [1] = organism: Homo sapiens; test: Inhibition of class 1 HDAC in human MDA-MB-231 cells assessed as hyperacetylation of histone H3 (Lys9/14) measured at 8 hrs post treatment by immunoblot analysis; type: cell-based
Method in brief: (§1)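 Cells in DMEM/10% FBS; 4 × 10^5 cells seeded in 60-mm dishes overnight, then treated for 8 h with 0–10 μM (final) compound or vehicle (1% EtOH). Whole-cell lysates loaded at equal protein (BCA), run on SDS-PAGE, blotted to PVDF and probed with anti-acetyl histone H3 (Lys9/14); β-actin also probed. Chemiluminescent detection.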

[2] = biological target: T1, Polyamine deacetylase HDAC10 (Homo sapiens, UniProt Q969S8); test: Inhibition of N-terminal GST-tagged/C-terminal His-tagged human HDAC10 (1 to 481 residues) expressed in baculovirus infected Sf9 insect cells using BPS HDAC substrate 3 after 30 mins by fluorescence assay
T1 sequence (Q969S8 whole entry): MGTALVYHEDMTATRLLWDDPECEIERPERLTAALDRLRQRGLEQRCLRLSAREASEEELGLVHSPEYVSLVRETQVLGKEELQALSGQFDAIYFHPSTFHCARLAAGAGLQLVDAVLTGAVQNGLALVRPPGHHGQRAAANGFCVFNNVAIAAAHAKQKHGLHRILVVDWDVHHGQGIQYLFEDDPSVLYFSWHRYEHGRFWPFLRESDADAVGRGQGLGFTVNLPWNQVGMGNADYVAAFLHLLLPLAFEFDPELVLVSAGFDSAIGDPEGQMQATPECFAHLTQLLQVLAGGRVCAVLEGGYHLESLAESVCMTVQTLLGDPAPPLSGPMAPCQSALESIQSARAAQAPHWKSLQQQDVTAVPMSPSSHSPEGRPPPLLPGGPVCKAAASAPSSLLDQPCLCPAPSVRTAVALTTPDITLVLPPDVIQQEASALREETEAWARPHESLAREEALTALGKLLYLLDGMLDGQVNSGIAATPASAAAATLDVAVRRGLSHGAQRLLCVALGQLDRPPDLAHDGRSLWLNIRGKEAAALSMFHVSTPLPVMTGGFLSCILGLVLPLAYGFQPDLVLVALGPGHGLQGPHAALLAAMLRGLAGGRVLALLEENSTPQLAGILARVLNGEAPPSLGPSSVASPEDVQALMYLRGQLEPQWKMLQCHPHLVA
Method in brief: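 Run by a contract lab. Compound incubated with HDAC enzyme, HDAC substrate, BSA and HDAC buffer, in duplicate, at 37 °C for 30 min. Quenched with HDAC developer, then 15 min at room temperature. Fluorescence read at ex 360/em 460 nm. Percent activity = (F−Fb)/(Ft−Fb), using blank and solvent-control wells. IC50 from curve fitting.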

Homo sapiens [3] = organism: Homo sapiens; test: Inhibition of class 1 HDAC in human HCT116 cells assessed as hyperacetylation of histone H3 (Lys9/14) measured at 8 hrs post treatment by immunoblot analysis; type: cell-based; method in brief: as §1
[4] = biological target: Histone deacetylase 3/Nuclear receptor corepressor 2 (HDAC3/NCoR2) (Homo sapiens, UniProt O15379); test: Inhibition of full length human C-terminal His-tagged HDAC3/N-terminal GST-tagged NCOR2 (395 to 489 residues) expressed in baculovirus infected Sf9 insect cells using BPS HDAC substrate 3 after 30 mins by fluorescence assay
Method in brief: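 Run by a contract lab. Compound incubated with HDAC enzyme, substrate, bovine serum albumin and HDAC buffer in duplicate for 30 min at 37 °C. Activity taken as (F−Fb)/(Ft−Fb) against blank and solvent control wells; IC50 from curve fitting.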

HCT-116 = test: Cytotoxicity against human HCT116 cells assessed as reduction in cell viability after 48 hrs by MTT assay; type: functional, cell-based; conditions: HCT-116, 48 h
Method in brief: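 Cells grown in DMEM with 10% FBS, 37 °C, 5% CO2; 1 × 10^4 cells per well plated and left 24 h, then exposed to a range of compound concentrations or vehicle (1% EtOH) for 48 h. Viability read by MTT.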

Histone deacetylase 3/Nuclear receptor corepressor 2 (HDAC3/NCoR2), sequence (O15379 whole entry, the tested form may be a part): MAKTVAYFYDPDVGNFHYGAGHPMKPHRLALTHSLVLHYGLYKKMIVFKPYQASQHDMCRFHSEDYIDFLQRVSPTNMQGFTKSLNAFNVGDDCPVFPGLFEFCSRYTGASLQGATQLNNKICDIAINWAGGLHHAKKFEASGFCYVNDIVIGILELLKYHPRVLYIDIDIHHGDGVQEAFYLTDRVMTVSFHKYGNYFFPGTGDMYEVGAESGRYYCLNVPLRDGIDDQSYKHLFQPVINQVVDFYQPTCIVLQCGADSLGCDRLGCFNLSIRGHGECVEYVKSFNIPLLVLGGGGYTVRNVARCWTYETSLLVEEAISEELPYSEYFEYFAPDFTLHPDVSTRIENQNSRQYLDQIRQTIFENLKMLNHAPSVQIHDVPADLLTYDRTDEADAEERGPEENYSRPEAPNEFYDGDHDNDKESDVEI
Histone deacetylase 3/Nuclear receptor corepressor 2 (HDAC3/NCoR2), sequence (Q9Y618 whole entry, further chain, the tested form may be a part): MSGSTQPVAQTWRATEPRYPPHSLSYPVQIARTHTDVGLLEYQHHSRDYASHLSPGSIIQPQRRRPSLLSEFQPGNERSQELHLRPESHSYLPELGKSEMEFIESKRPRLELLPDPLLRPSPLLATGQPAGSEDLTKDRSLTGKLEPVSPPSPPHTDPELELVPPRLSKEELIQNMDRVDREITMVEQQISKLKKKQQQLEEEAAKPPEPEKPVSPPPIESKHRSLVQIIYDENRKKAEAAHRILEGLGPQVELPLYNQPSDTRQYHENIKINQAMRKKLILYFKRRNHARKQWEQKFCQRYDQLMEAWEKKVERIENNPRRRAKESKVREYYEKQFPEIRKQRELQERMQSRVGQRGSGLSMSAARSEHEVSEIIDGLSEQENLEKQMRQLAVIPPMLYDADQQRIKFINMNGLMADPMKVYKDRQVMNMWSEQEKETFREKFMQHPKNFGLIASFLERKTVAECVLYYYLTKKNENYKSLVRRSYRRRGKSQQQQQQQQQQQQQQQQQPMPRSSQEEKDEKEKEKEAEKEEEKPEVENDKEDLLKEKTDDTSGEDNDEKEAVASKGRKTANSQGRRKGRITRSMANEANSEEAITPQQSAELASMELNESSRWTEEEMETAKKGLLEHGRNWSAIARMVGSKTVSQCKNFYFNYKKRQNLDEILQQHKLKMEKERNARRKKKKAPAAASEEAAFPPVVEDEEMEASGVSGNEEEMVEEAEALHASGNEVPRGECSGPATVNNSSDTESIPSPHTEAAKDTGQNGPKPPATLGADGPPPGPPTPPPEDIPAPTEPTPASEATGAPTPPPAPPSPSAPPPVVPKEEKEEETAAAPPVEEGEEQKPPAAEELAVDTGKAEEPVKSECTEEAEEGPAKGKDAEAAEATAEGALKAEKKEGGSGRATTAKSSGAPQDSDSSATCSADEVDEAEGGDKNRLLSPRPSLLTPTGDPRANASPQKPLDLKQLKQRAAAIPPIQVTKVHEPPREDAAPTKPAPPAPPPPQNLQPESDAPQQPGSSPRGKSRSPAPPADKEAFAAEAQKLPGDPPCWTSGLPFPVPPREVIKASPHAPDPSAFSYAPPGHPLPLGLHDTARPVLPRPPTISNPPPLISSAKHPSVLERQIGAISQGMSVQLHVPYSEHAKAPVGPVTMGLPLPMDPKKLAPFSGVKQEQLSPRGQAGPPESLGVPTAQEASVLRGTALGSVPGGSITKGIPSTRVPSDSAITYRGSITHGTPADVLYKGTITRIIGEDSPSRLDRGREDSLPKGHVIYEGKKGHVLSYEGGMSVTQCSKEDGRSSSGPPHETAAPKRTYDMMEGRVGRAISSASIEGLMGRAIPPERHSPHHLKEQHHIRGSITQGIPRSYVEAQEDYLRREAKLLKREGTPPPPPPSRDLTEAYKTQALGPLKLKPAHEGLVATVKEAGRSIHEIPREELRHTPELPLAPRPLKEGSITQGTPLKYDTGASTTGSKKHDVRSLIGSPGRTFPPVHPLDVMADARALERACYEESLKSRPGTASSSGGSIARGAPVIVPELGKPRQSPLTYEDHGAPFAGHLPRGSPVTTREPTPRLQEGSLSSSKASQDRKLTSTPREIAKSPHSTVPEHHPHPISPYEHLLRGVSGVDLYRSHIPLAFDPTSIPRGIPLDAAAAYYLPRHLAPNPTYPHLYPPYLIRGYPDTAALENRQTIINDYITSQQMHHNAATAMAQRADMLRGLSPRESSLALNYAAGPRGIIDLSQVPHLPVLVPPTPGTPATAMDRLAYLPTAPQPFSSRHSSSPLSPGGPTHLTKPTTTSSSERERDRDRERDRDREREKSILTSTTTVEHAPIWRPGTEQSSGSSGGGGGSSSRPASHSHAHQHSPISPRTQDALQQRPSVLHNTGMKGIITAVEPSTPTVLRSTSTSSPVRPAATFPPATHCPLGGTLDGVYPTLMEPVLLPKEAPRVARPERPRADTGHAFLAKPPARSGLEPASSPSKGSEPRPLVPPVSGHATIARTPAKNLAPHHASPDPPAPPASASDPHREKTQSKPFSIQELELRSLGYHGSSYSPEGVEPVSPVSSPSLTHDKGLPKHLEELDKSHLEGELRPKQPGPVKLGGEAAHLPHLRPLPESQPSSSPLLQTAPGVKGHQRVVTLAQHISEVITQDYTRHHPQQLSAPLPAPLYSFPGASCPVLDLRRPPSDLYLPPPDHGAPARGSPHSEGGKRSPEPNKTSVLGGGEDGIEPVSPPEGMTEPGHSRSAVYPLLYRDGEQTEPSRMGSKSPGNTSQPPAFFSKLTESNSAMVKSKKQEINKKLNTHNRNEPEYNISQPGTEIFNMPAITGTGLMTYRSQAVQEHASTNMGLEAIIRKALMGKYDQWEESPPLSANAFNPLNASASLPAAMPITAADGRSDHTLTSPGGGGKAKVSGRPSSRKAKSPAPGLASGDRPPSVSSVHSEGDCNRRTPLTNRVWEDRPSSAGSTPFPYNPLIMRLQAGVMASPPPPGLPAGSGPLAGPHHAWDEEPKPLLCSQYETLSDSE

Compound | inhibition (Homo sapiens [1]) | IC50 [2] [nM] | inhibition (Homo sapiens [3]) | IC50 [4] [nM] | IC50 (HCT-116) [nM]
CC(C)[C@@H]1NC(=O)[C@]2(C)CSC(=N2)c2csc(n2)CNC(=O)C[C@@H](/C=C/CCC(=O)NO)OC1=O | Dose-dependent effect | 21 | Dose-dependent effect | 29 | 3300
CC(C)[C@@H]1NC(=O)[C@]2(C)CSC(=N2)c2csc(n2)CNC(=O)C[C@@H](/C=C/CCSCCS)OC1=O | Dose-dependent effect | 3.6 | Dose-dependent effect | 43 | 1500
